Activity calls are given as the source filed them. The rule behind the calls is not given here.
Assays:
HCT-116 [1] = test: Antitumor activity against human HCT-116 cells xenografted in athymic nude mouse assessed as reduction in GSK3beta phosphorylation at serine 9 residue at 75 mg/kg, po administered twice daily measured after 2 hrs by ELISA method relative to control; assay type: functional; parameters: scale not given: the % may be the effect or the level left
Method in brief: (§1)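 HCT116-bearing nude mice, 75 mg/kg by gavage; tumors and PBMCs harvested 0.5, 2, 4, 8 h post-dose, n = 5 per time point. PBMCs from five mice pooled via CPT tube. Lysates assayed by pGSK3β Ser9 immunometric ELISA (tumor 400–600 μg, PBMC 50–100 μg protein/well); percent of vehicle control, Dunnett/ANOVA.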

HCT-116 [2] = test: Antitumor activity against human HCT-116 cells xenografted in athymic nude mouse assessed as reduction in GSK3beta phosphorylation at serine 9 residue at 75 mg/kg, po administered twice daily by Western blotting analysis; assay type: functional, organism-based; details: time <= 8.0 hrs, TDE = time-dependent effect
Hs-578T = test: Antiproliferative activity against human Hs-578T cells assessed as reduction in cell growth upto 10 uM measured after 6 days by propidium iodide staining based analysis; assay type: functional; details: time 6.0 day
Method in brief: (§2)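 ATCC-sourced lines grown without antibiotics; 1,000 cells/well in 1% FBS medium, refed ±drug on days 1 and 4 over a 6-day course. On day 7, propidium iodide (10 μg/mL in D-PBS) read after 30 min for nonviable cells, plate frozen at -80°C 2 h, thawed and reread; proliferative index = postfreeze minus prefreeze signal.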

U-87 MG [3] = test: Antitumor activity against human U-87 MG cells xenografted in athymic nude mouse assessed as reduction in GSK3beta phosphorylation at serine 9 residue at 75 mg/kg, po administered twice daily measured after 2 to 8 hrs by ELISA method relative to control; assay type: functional, U-87MG ATCC; parameters: scale not given: the % may be the effect or the level left; details: time 2-8 hrs
Method in brief: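 U87MG-bearing nude mice, 75 mg/kg twice daily by gavage; on day 21 tumors harvested 2, 4 or 8 h post-dose, lysates measured by pGSK3β Ser9 ELISA versus vehicle tumors; Dunnett's method, ANOVA.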

U-87 MG [4] = test: Inhibition of ERK in human U-87 MG cells at 1 micromol/L measured upto 4 hrs by Western blotting analysis; assay type: cell-based; details: dose 1.0 µmol/L
Method in brief: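 Cultured tumor cells treated with 1 μmol/L drug; lysates in cell extraction buffer with protease inhibitors, western blotted with phospho-specific antibodies (pGSK3β Ser9, pAKT Thr308, phospho-ERK) alongside total GSK3β/AKT.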

[5] = target: Mitogen-activated protein kinase 1 (Homo sapiens) (UniProt P28482); test: Inhibition of MAPK1 (unknown origin) at 1 micromol/L relative to control; details: dose 1.0 µmol/L
Mitogen-activated protein kinase 1 (Homo sapiens), sequence (P28482 whole entry): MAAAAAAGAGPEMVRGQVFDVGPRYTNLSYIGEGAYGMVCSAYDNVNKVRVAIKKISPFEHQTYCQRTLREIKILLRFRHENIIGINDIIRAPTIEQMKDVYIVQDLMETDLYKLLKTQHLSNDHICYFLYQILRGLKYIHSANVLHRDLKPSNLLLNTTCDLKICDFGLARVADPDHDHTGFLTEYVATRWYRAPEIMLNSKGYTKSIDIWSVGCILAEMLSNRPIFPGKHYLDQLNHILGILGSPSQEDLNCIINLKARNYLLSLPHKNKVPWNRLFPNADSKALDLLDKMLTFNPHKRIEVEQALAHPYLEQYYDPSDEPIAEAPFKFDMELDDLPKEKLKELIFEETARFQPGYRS
Method in brief: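 Upstate Kinase Profiler panel at 1 μmol/L drug, run per provider; data expressed as percent of kinase activity without drug.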

HCT-116 [6] = test: Inhibition of ribosomal protein S6 phosphorylation at serine 240/244 residue in human HCT-116 cells at 1 micromol/L upto 4 hrs by Western blotting analysis; assay type: cell-based; details: dose 1.0 µmol/L
Method in brief: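 HCT116 cells from ATCC were grown in FBS-containing medium without antibiotics. They were lysed in cell extraction buffer with protease inhibitor cocktails, and protein was measured by DC assay. Western blotting used phospho-S6 Ser240/244 and total S6 ribosomal protein antibodies.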

[7] = target: Protein kinase C eta type (Homo sapiens) (UniProt P24723); test: Inhibition of PKCeta (unknown origin) at 1 micromol/L relative to control; details: dose 1.0 µmol/L
Protein kinase C eta type (Homo sapiens), sequence (P24723 whole entry): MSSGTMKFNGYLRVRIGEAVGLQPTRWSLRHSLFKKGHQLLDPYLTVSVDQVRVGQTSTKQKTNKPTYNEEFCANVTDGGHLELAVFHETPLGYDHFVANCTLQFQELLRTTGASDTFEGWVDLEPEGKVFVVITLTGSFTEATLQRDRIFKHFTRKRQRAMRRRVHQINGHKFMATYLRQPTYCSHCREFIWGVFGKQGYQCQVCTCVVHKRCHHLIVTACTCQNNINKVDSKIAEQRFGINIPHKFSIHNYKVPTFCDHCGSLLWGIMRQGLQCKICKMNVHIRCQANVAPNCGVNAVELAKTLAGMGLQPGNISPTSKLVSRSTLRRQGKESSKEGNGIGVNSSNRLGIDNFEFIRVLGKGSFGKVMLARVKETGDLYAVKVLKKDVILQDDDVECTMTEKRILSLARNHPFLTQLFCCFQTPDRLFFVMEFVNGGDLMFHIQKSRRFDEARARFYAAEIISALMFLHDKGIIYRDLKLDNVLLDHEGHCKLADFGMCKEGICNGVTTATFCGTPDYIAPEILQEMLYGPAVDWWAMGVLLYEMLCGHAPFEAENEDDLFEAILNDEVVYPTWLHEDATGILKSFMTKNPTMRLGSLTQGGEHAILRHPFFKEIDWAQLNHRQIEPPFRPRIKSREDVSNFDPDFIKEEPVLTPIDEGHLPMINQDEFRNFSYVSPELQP
Method in brief: (§3)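 Commercial kinase profiler panel run to the provider's protocol, with the compound tested at 1 µmol/L. Activity is expressed as percent of kinase activity without compound.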

TK-10 = test: Antiproliferative activity against human TK-10 cells assessed as reduction in cell growth upto 10 uM measured after 6 days by propidium iodide staining based analysis; assay type: functional; details: time 6.0 day; method in brief: as §2
DU-145 = test: Antiproliferative activity against human DU-145 cells assessed as reduction in cell growth upto 10 uM measured after 6 days by propidium iodide staining based analysis; assay type: functional; details: time 6.0 day; method in brief: as §2
ACHN = test: Antiproliferative activity against human ACHN cells assessed as reduction in cell growth upto 10 uM measured after 6 days by propidium iodide staining based analysis; assay type: functional; details: time 6.0 day; method in brief: as §2
U-87 MG [8] = test: Induction of apoptosis in human U-87 MG cells assessed as increase in oligonucleosomal fragmentation at 1 to 4 micromol/L incubated for 48 hrs by ELISA method; assay type: functional, cell-based; details: U-87MG ATCC, dose 1-4 µmol/L
Method in brief: (§4)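 Oligonucleosomal fragmentation by Cell Death Detection ELISA-plus; 5,000 cells/well in 1% FBS medium, treated 48 h (range studied 0.1–10 μmol/L); absorbance normalized to control-treated cells to give nucleosomal enrichment factor.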

HCT-116 [9] = test: Antitumor activity against human HCT-116 cells xenografted in athymic nude mouse assessed as reduction in GSK3beta phosphorylation at serine 9 residue at 75 mg/kg, po administered twice daily measured after 2 to 4 hrs by ELISA method relative to control; assay type: functional; parameters: scale not given: the % may be the effect or the level left; details: time 2-4 hrs; method in brief: as §1
HCT-116 [10] = test: Antitumor activity against human HCT-116 cells xenografted in athymic nude mouse assessed as reduction in tumor growth at 75 mg/kg, po administered twice daily measured after 21 days; assay type: functional, organism-based; details: time 21.0 day
Method in brief: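 Female athymic nude mice, 6–8 weeks, 5 million cells s.c. flank in 1:1 serum-free medium/matrigel; at group mean 100 mm³, 75 mg/kg by gavage twice daily in 10% acacia for 21 days, n = 9/group, vehicle controls; caliper volume A²×B×0.536; two-way repeated measures analysis.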

[11] = Drug concentration in athymic nude mouse plasma xenografted with human HCT-116 cells at 75 mg/kg, po administered twice daily measured after 8 to 12 hrs by LC-MS analysis; assay type: ADME, organism-based; details: in vivo, time 8-12 hrs
Method in brief: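 HCT116-bearing nude mice given 75 mg/kg twice daily by gavage; plasma collected on day 1 and day 21 at 0.5, 1, 2, 4, 8 and 12 h after dose; drug quantified by LC-MS/MS.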

HCT-116 [12] = test: Induction of apoptosis in human HCT-116 cells assessed as increase in oligonucleosomal fragmentation at 1 to 4 micromol/L incubated for 48 hrs by ELISA method; assay type: functional, cell-based; details: dose 1-4 µmol/L; method in brief: as §4
PC-3 = test: Antiproliferative activity against human PC-3 cells assessed as reduction in cell growth upto 10 uM measured after 6 days by propidium iodide staining based analysis; assay type: functional; details: time 6.0 day; method in brief: as §2
[13] = target: Protein kinase C epsilon type (Homo sapiens, UniProt Q02156); test: Inhibition of recombinant human PKCepsilon using myelin basic protein as substrate incubated for 60 mins in presence of […] and ATP by microbeta scintillation counter analysis
Protein kinase C epsilon type, sequence (Q02156 whole entry): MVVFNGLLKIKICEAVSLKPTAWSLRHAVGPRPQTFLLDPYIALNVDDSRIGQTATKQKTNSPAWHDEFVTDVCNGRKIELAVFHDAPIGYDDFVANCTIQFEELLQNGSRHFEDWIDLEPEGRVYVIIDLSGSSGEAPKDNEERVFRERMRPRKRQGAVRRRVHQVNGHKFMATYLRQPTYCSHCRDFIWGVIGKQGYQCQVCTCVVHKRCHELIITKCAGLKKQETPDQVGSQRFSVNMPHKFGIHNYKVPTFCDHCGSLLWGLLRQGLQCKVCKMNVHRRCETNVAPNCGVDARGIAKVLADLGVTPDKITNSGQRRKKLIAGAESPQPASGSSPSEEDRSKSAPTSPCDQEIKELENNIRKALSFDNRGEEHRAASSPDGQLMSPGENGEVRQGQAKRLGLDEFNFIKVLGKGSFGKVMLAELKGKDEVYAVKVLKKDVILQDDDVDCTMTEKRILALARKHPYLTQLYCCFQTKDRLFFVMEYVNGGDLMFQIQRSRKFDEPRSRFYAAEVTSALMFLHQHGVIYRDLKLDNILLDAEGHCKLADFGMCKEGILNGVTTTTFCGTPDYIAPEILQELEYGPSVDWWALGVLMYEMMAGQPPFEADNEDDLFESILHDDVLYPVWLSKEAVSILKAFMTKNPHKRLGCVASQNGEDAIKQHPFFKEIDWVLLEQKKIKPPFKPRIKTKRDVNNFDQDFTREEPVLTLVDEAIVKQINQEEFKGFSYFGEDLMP
Method in brief: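 Recombinant human PKCε at 719 pmol/L. Myelin basic protein substrate at 0.25 mg/mL. 30 µmol/L ATP plus 32P-ATP. Started with enzyme, 60 min at room temperature, H3PO4 quench. Phosphocellulose filter capture, scintillation counting. 10-point series 1–2,000 nmol/L. IC50 from three-variable logistic fit.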

[14] = target: Platelet-derived growth factor receptor alpha (Homo sapiens) (UniProt P16234); test: Inhibition of PDGFRalpha (unknown origin) at 1 micromol/L relative to control; details: dose 1.0 µmol/L; method in brief: as §3
Platelet-derived growth factor receptor alpha (Homo sapiens), sequence (P16234 whole entry): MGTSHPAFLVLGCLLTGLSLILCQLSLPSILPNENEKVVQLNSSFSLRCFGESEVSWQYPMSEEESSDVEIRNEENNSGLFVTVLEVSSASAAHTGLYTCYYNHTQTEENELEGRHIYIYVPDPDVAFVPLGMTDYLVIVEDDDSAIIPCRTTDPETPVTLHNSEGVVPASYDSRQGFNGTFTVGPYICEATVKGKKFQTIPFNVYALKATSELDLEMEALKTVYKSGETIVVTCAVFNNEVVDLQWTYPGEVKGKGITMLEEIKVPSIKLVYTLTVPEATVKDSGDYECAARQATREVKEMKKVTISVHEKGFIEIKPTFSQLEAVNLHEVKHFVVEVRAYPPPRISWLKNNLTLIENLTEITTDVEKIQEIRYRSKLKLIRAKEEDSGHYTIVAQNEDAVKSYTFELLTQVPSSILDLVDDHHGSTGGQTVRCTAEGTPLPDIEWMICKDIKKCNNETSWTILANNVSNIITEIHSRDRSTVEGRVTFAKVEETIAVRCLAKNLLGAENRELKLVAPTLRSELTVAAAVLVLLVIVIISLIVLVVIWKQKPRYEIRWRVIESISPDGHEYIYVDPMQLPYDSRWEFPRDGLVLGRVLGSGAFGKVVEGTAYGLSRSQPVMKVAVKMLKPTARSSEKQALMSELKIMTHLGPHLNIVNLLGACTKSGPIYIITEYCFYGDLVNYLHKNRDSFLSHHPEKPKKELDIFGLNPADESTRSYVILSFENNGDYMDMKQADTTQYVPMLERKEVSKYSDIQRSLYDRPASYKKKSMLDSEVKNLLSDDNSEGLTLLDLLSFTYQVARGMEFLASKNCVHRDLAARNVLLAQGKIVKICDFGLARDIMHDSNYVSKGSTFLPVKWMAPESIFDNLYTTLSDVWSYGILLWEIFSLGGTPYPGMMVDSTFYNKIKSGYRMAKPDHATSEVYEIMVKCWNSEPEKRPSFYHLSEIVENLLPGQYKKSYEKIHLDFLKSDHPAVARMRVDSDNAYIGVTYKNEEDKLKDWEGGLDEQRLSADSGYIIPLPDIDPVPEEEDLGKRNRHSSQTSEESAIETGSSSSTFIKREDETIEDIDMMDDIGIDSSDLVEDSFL

Malme-3M = test: Antiproliferative activity against human Malme-3M cells assessed as reduction in cell growth upto 10 uM measured after 6 days by propidium iodide staining based analysis; assay type: functional; details: time 6.0 day; method in brief: as §2
T47D = test: Antiproliferative activity against human T47D cells assessed as reduction in cell growth upto 10 uM measured after 6 days by propidium iodide staining based analysis; assay type: functional; details: time 6.0 day; method in brief: as §2
[15] = target: Protein kinase C theta type (Homo sapiens) (UniProt Q04759); test: Inhibition of PKCteta (unknown origin) at 1 micromol/L relative to control; details: dose 1.0 µmol/L; method in brief: as §3
Protein kinase C theta type (Homo sapiens), sequence (Q04759 whole entry, looked up): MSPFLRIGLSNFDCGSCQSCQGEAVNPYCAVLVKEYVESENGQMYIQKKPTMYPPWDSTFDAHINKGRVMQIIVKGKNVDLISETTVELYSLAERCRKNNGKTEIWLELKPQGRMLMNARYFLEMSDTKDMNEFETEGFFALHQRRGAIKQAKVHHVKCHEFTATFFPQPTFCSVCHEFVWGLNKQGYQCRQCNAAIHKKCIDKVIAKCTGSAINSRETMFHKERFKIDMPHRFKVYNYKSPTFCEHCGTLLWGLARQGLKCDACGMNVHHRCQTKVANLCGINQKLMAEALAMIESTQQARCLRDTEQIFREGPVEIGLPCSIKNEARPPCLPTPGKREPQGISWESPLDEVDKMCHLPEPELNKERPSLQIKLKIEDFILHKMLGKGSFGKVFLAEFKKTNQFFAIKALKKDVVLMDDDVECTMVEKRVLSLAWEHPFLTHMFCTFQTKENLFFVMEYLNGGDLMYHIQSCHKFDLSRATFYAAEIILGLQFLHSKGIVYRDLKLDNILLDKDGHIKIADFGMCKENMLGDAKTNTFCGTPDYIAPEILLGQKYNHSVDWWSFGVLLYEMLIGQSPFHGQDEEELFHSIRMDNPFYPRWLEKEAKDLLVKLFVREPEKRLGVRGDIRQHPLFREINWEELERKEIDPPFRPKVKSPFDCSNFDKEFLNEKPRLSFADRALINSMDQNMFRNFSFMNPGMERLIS

In the case of `Cl.Cn1cc(C2=C(c3cn(C4CCN(Cc5ccccn5)CC4)c4ccccc34)C(=O)NC2=O)c2ccccc21` [ENZASTAURIN HYDROCHLORIDE], the Activity (HCT-116 [1]) is reported as 80%, the Activity (HCT-116 [2]) is reported as “Tde” and the Activity (Hs-578T) is reported as “inactive”. The Activity (U-87 MG [3]) was greater than 50%, the inhibition (U-87 MG [4]) was “inactive” and the % control activity [5] was 114%. The inhibition (HCT-116 [6]) was “Active”, the % control activity [7] was 53% and the Activity (TK-10) was “inactive”. The Activity (DU-145) was “inactive”, the Activity (ACHN) was “inactive” and the Activity (U-87 MG [8]) was “Active”. For the same molecule, the Activity (HCT-116 [9]) was greater than 60%, the Activity (HCT-116 [10]) was “Active” and the Drug uptake [11] was “Not Active”. For the same molecule, the Activity (HCT-116 [12]) was “Active”, the Activity (PC-3) was “Active” and the IC50 [13] was 110 nM. The % control activity [14] was 86%, the Activity (Malme-3M) was “inactive” and the Activity (T47D) was “inactive”. For the same molecule, the % control activity [15] was 2%.
